The nature of series [1]: DPPH radical scavenging assay. The series is classed as biochemical. The settings on record: read-out: IC50, DPPH radical scavenging; data not shown.
The next series relates to NF-κB. The series is classed as cell-based, human. The settings on record: MIAPaCa-2 cells, EMSA.
The next series deals with BxPC-3 cells. Put plainly: PGE2 immunoassay in conditioned medium of BxPC-3 cells. The series is classed as cell-based, human. The settings on record: 1 or 4 μM, 24 h, vs untreated control.
The nature of series [2]: Pancreas pharmacokinetics in mice after single intragastric dose. Type of series: in vivo. The gist of the method:
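Female ICR-SCID mice, 7–8 weeks old, 18 per compound, got a single 250 mg/kg dose in sesame oil by intragastric intubation. Two mice were killed at 0, 1, 2, 4, 6, 8, 12, 16 and 24 h. Pancreas was PBS-washed, blotted, weighed, frozen at −80°C, then homogenized in 5 volumes ice-cold 0.9% saline. Homogenate was ethyl acetate-extracted with zileuton internal standard and assayed by LC-MS/MS. Values are means of two mice.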

Series [3] has as its system COX-2 positive BxPC-3 pancreatic cancer cells. The following applies: BxPC-3 cells, MTT assay; cited from earlier work.
The next series has as its system MIAPaCa-2 cells. Put plainly: PGE2 immunoassay in conditioned medium of MIAPaCa-2 cells. The following applies: 1 or 4 μM, 24 h, vs untreated control. The series is classed as cell-based, human.
The next series in a line: Water solubility. The series is classed as physicochemical. The following applies: data not shown.
A short description of series [4]: Serum pharmacokinetics in mice after single intragastric dose. The series is classed as in vivo. The gist of the method:
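Female ICR-SCID mice, 7–8 weeks old, 18 per compound, got a single oral 250 mg/kg dose in sesame oil by intragastric tube. Two mice were killed at 0–24 h (nine time points). Cardiac blood was clotted and serum stored at −80°C, then ethyl acetate-extracted with zileuton internal standard and assayed by LC-MS/MS. Cmax was read from the curve. AUClast used linear (rising) and log (falling) trapezoids in non-compartmental analysis. Values are means of two mice.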

The conditions of series [5]: serum, oral 1 g/kg body weight, mouse; cited from earlier work.
The mark [6] stands for this setting: pancreas, single intragastric 250 mg/kg, mice, mean from two mice.
Setting [7] is: single intragastric 250 mg/kg, mice, mean from two mice.
Where [8] appears, read: female, ICR-SCID, mouse, pancreas, po, 250 mg/kg.
Setting [9] is: female, ICR-SCID, mouse, po, 250 mg/kg.

The structures appear in SMILES notation. Several values for one entry are separate records, joined by “and”; a condition that tells them apart may be missing. Equal values may be shown once. Entries after “also recorded” stand apart in the source; their conditions may differ.

In the case of `COc1cc(/C=C/C(=O)C(=Cc2ccc(F)c(F)c2)C(=O)/C=C/c2ccc(O)c(OC)c2)ccc1O` [CDF], the IC50 in [1] came out at 0.05 µM. Moreover, the “NF-κB DNA-binding activity” value in the series with NF-κB is listed as “the effect was more pronounced with a low concentration of CDF”. Besides, the “PGE2 level in conditioned medium” value in the series on BxPC-3 cells is given as “significant decrease; also recorded: significant reduction”. The “Cmax in pancreas relative to serum” value in [2] (at 8 h, oral 250 mg/kg, mice) was 44.5 fold. The “Cmax in pancreas relative to Curcumin” value in series [2] (pancreas, oral 250 mg/kg, mice) worked out at 4.3 fold. For the same compound, the “AUClast (concentration) in pancreas relative to Curcumin” value in series [2] (pancreas, oral 250 mg/kg, mice, 250 mg/kg) was 10 fold and 10.6 fold. Further, in [2] (setting [6]), the AUClast turned out to be 36.56 µg·h/g, the Clast was determined as 0.04 µg/g, the Cmax was determined as 9.35 µg/g and the Tlast came out at 12.0 h. In addition, the Tmax in [2] (setting [6]) was found to be 8.0 h. In series [3], the “IC50, anti-proliferative activity” value was “low IC50 value”. For the same compound, the “PGE2 level in conditioned medium” value in the series on MIAPaCa-2 cells is “significant decrease; also recorded: substantial reduction”. In addition, the “Water solubility relative to Curcumin” value in “Water solubility” is given as 8.4 fold. The “Systemic drug level (serum AUClast) relative to Curcumin” value in series [4] (oral 250 mg/kg, mice) worked out at 2.7 fold. In series [4] (setting [7]), this compound showed an AUClast of 1220 ng·h/mL, a Clast of 40 ng/mL, a peak concentration (Cmax) of 210 ng/mL and a Tlast of 16.0 h. Also, the time of peak concentration (Tmax) in series [4] (setting [7]) is 8.0 h.

With `COc1cc(/C=C/C(=O)CC(=O)/C=C/c2ccc(O)c(OC)c2)ccc1O` [Curcumin, diferuloylmethane, reference compound], in series [1], the IC50 came out at 35 µM. Moreover, the “NF-κB DNA-binding activity” value in the series with NF-κB was “caused down-regulation of NF-κB”. In addition, the “PGE2 level in conditioned medium” value with BxPC-3 cells is “such results were not found; also recorded: no significant change”; in the series with MIAPaCa-2 cells, “significant decrease; also recorded: substantial reduction”. Besides, the “Time of Cmax” value in [5] is 1 h. Moreover, the Cmax in series [2] (setting [8]) was found to be 2.15 µg/g; in [4] (setting [9]), 220 ng/mL. Further, the Tmax in series [2] (setting [8]) and in series [4] (setting [9]) was 1 h throughout. This compound yielded an AUClast in series [2] (setting [6]) of 3.46 µg·h/g. Also, the Tlast in series [2] (setting [6]) is 16.0 h; in [4] (setting [7]), 8 h and 8.0 h.

Source of the values: paper PMC3759818 (Pharmaceutical research, 2009).
